# Shown are actives, neighbours in structure and some others; about 5.2% of the full set was active somewhere.
# E coli WT exp – blocks growth of wild type E. coli BW25113 | 98,000 tested, 0.15% active | OD600 absorbance | growth inhibition, % at 100 µM;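 active means growth inhibition above about 50% at one test dose, limit read from the data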;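 further: growth measured after 20 h incubation at 37 °C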
# WNV NS2B-NS3 inh – WNV NS2B-NS3 proteinase inhibition; WNV NS2B-NS3 protease, fluorogenic substrate Ex360/Em465; stronger effect = lower value; P06935; z-score (no concentration beside the values); 65,000 tested, 0.18% active; AID 577; in the data active means z-score below about -3
# Target sequence (P06935 1371-1501 limits assumed): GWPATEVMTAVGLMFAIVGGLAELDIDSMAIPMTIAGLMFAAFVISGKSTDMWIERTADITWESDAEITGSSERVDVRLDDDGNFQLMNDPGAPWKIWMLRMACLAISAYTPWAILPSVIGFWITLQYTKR
# Target sequence (P06935 1502-1679 limits assumed): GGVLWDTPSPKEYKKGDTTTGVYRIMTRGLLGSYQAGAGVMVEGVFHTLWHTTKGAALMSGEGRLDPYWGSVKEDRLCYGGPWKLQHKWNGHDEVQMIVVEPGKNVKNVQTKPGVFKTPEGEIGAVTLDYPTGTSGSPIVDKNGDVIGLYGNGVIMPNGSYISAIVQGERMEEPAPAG
# Ecoli tolC – E. coli tolC mutant growth inhibition; 65,000 tested, 2.2% active; growth inhibition, % at 10 µM (by protocol); E. coli BW25113 tolC mutant growth, OD615; AID 573;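 active means growth inhibition at or above a cutoff equal to the mean over every tested compound plus 3 SD, cut at about 60% in these data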;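 further: growth measured after 20 h incubation at 37 °C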
#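 Test system – E. coli BW25113 ΔtolC::kan, tolC deletion mutant strain · Detection – OD at 615 nm · Buffer or medium – LB with kanamycin 50 µg/mL · Times – 20 h compound exposure of bacteria at 37 °C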
# M1 antag – blocks the rat M1 muscarinic receptor response to acetylcholine. AID 628. 64,000 tested, 3.4% active. CHO-M1 cells, Fluo-4 calcium, ACh EC80 antagonist mode; stronger effect = lower value. B-score at 10 µM;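 active means calcium fluorescence response, raw or row-and-column corrected B-score, differing from the plate sample mean either way at a set confidence level, mostly lower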
# AP ELISA ortho – orthogonal test for alternative complement pathway inhibitors; Human serum alternative complement pathway, LPS-coated ELISA, C3 deposition; tested in compound mixtures; inhibition, % at 5 µM; 62,000 tested, 0.08% active; AID 1235;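 active means inhibition above 30% in each of the two pooled mixtures holding the compound, so the lower value exceeds 30%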;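 further: 0% = serum in Mg-EGTA without compound and 100% = EDTA serum blank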
#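 Test system – human serum alternative complement pathway, C3 deposition on LPS-coated wells · Buffer or medium – diluted human serum in Mg2+-EGTA GVB++ · Compound dosing – 5 µM each compound, pools of ten, 50 µM per pool · Schedule – 1 h serum-compound exposure at 37 °C · Measured by – Anti-C3 ELISA, OD 450 nm · Read-out basis – percent inhibition of C3 deposition onto LPS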
# M1 ag – M1 muscarinic receptor agonism | CHO-M1 cells, Fluo-4 calcium fluorescence, agonist mode; stronger effect = higher value | B-score at 10 µM | 64,000 tested, 3% active | AID 626;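 active means fluorescence rise, raw or as B-score row- and column-corrected plate score, outside the 99.7% band of its plate's samples, either direction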
# M1 antag conf – confirmation of rat M1 muscarinic receptor antagonists. calcium response (max-min fluorescence) at 10 µM. 1,700 tested, 43% active. CHO-M1 cells, Fluo-4 calcium, ACh EC80 antagonism; stronger effect = lower value. shares compounds with M1 antag;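 active means calcium response below the same-plate mean of wells given acetylcholine alone at its 80%-effect dose, minus 3 SD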;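 further: raw fluorescence intensity difference in arbitrary instrument units and not normalized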
# mGluR4 antag – acts on human mGluR4 in M1 antagonist selectivity test; CHO-mGluR4 calcium flux, Fluo-4 fluorescence, glutamate EC80; stronger effect = lower value; shares compounds with M1 antag; 1,700 tested, 0.9% active; fluorescence response (max-min) at 10 µM;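 active means fluorescence response below the plate's average for near-maximal glutamate wells, less 3 SD of those wells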;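 further: raw unnormalized fluorescence span taken in the window right after glutamate addition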
# * marks the source's active call; other numbers are inactive results; · = not tested or not shown.
SMILES,E coli WT exp,WNV NS2B-NS3 inh,Ecoli tolC,M1 antag,AP ELISA ortho,M1 ag,M1 antag conf,mGluR4 antag
CCOc1ccccc1C(=O)Nn1c(C2CCC2)nc2ccccc2c1=O,7.0,-0.29,15.2,-0.394,6.0,1.67,·,·
O=C(NNC(=O)C1CCCCC1)C(=O)NC1CCCCC1,0.0,·,·,·,·,·,·,·
Cc1ccc2oc(=O)c3cnn(CC(=O)NC4CCC(C)CC4)c3c2c1 (stereo not given),-3.0,-0.16,0.3,-0.983,27.9,-0.765,·,·
O=C(Nc1ccccc1-c1ccccc1)NC1CCN(CC(=O)N2CCOCC2)CC1,0.0,-0.95,-9.3,-5.95*,9.5,0.815,323*,242
CCC(=O)N(Cc1ccco1)c1nc(-c2ccccc2)cs1,-8.0,-0.18,-3.2,-0.0825,3.2,0.3,·,·
Cc1ccc(NC(=O)C2CCN(C(=O)NC3CCCCC3)CC2)cc1Cl,-12.0,-0.95,-6.2,0.229,-4.2,-0.331,·,·
COC(=O)C1=C(N)Oc2cc(C)n(CCN3CCOCC3)c(=O)c2C1c1cccnc1 (stereo not given),1.0,1.44,-14.1,-0.637,-8.2,-1.04,·,·
COc1cc(OC)nc(Oc2ccccc2C(=O)Oc2cccc(C)c2)n1,-1.0,·,·,·,·,·,·,·
CCOc1ccc(-c2nnc3ccc(SCc4ccc(C(=O)OC)o4)nn23)cc1,-1.0,0.9,49.2,-3.99*,4.9,0.0458,520*,227
Cc1ccccc1C(=O)Nc1nc2n(n1)C(c1ccccc1)CC(=O)N2 (stereo not given),0.0,·,·,·,·,·,·,·
O=C(NCCN1CCCC1)c1ccc2c(c1)N(Cc1ccc(F)cc1)C(=O)c1ccccc1S2=O (stereo not given),1.0,-0.67,3.0,-1.06*,17.9,0.0128,505,244
O=C(CSc1nnnn1C1CCCC1)Nc1cccc(NC(=O)c2ccco2)c1,3.0,0.71,24.0,0.674,9.1,0.993,·,·
CCOC(=O)N1CCC(N2Cc3cccc(C(=O)NC(C)c4ccc5c(c4)OCCO5)c3C2=O)CC1 (stereo not given),0.0,-0.00466,28.6,-0.634,1.2,0.233,·,·
CCN(CC)C(=O)C1CCCN(Cc2ccc3c(c2)OCO3)C1 (stereo not given),-3.0,·,·,·,·,·,·,·
Cc1nc2ccc(NC(=O)N3CCSCC3)cc2nc1C,7.0,-1.6,-6.9,0.555,19.5,0.403,·,·
CCOC(=O)c1nnc2cc(-c3ccccc3)nn2c1C,5.0,-0.88,7.7,-2.6*,9.4,0.793,640,231
CCOC(=O)C(=O)/C(=C\N(C)C)c1onc(-c2c(Cl)cccc2Cl)c1C(=O)OC,9.0,·,·,·,·,·,·,·
Cc1ccc(C)c(Cn2nnc3c(=O)[nH]c(C(=O)NCc4ccco4)nc32)c1,3.0,-1.31,18.8,-2.45*,3.5,-0.833,560,251
CCOC(=O)C1(C)/C(=N/Nc2ccccc2Cl)C(=O)C(=O)N1c1ccccc1 (stereo not given),-2.0,·,·,·,·,·,·,·
CCN(CC)S(=O)(=O)c1ccc(C(=O)OC2CCCCC2CN(C)C)cc1 (stereo not given),-1.0,-0.63,-12.7,-4.55*,5.3,0.0484,509,219
CCC(CC)COC(=O)C(C#N)c1nc2ccccc2nc1N1CCN(CC)CC1 (stereo not given),4.0,-0.35,28.3,-0.155,8.9,2.58,·,·
COCCn1c(SCC(=O)N2CCCc3ccccc32)nc2ccccc2c1=O,-9.0,-0.02,38.7,-1.91*,-7.0,-0.122,589,254
CCN(Cc1ccccc1)S(=O)(=O)c1ccc(C(=O)Nc2nnc(C3CC3)o2)cc1,2.0,-0.23,19.3,0.53,23.7,0.176,·,·
Cc1cccc(NC(=O)c2ccccn2)c1C,4.0,0.38,-2.1,-1.86*,0.2,0.834,658,256
CCN1CCCC1CNC(=O)CSCc1nc(-c2ccccc2C)oc1C (stereo not given),0.0,2,-3.0,-3.66*,1.7,-0.299,308*,242
SMILES,E coli WT exp,WNV NS2B-NS3 inh,Ecoli tolC,M1 antag,AP ELISA ortho,M1 ag,M1 antag conf,mGluR4 antag
COC(=O)c1ccc(CSc2nnc(Nc3ccc(C)cc3)s2)o1,1.0,·,·,·,·,·,·,·
Cc1sc2nc(CN3CCCC3)nc(N3CCN(S(=O)(=O)c4cccs4)CC3)c2c1C,2.0,1.26,14.0,-3.89*,4.3,-0.208,410*,217
Clc1ccc(-c2nc3ccccc3n2OCc2ccccc2)cc1,-4.0,·,·,·,·,·,·,·
COc1ccc2nc(NC(=O)CSc3nnc(-c4ccoc4C)n3C)sc2c1,-14.0,-0.98,-9.6,-11.3*,7.0,-0.311,492,185
COc1ccc(Cc2nc3ccc(S(N)(=O)=O)cc3[nH]2)cc1OC,-1.0,0.57,4.6,-2.93*,9.9,0.417,580,225
CCOc1ccc(Nc2nc(Cc3nnc(SCC(N)=O)o3)cs2)cc1,1.0,-0.82,-14.6,-1.69*,6.0,-0.897,661,262
CCC(c1ccccc1)c1nc(-c2ccccn2)no1 (stereo not given),-3.0,-0.09,7.1,-6.03*,7.4,0.887,621,239
CCCOc1ccc(C(=O)NNC(=S)NC(=O)c2cc(-c3ccccc3)nc3ccccc23)cc1,-14.0,·,·,·,·,·,·,·
CCN1CCN(Cc2ccc(NC(=O)Nc3ccccc3Cl)cc2)CC1,7.0,0.03,-12.7,-2.99*,-7.9,0.0907,526,225
Cc1ccc(C)c(NC(=O)c2ccccn2)c1,-1.0,-0.58,-5.3,0.585,20.0,0.0912,·,·
CN(CCO)c1nc(N)c2c(N)nc3c(c2c1C#N)CC(=O)N3C1CCCC1,-1.0,·,·,·,·,·,·,·
O=S(=O)(CCN1CCN(C(c2ccccc2)c2ccccc2)CC1)C(F)(F)F,20.0,-0.52,-0.5,-3.76*,13.4,-0.38,387*,203
Cc1nn(C)c(C)c1CN(C)C(=O)c1cc2n(n1)C(C(F)(F)F)CC(c1cccs1)N2 (stereo not given),-10.0,0.81,34.4,-3.46*,9.8,-1.83,590,244
CCN(CC)c1ccc(C2C(C(=O)OC)=C(C)NC(C)=C2C(=O)OC)cc1,-7.0,0.21,1.6,-2.74*,6.4,-0.187,209*,249
S=c1[nH]nc(Cc2ccccc2)n1Cc1ccco1,4.0,-0.44,11.9,-13.1*,15.5,0.768,51.7*,240
CCS(=O)(=O)N1CCC(C(=O)NCCN2CCN(Cc3ccccc3)CC2)CC1,-6.0,-1.16,-17.9,-3.36*,18.3,-0.0784,519,201
Cc1ccc2oc(=O)c3cnn(CC(=O)Nc4ccccc4N4CCN(C)CC4)c3c2c1,-3.0,1.41,9.0,-15.9*,-0.1,0.0539,252*,259
COc1ccc(Cc2nc(-c3ccccc3)no2)cc1,-4.0,-0.45,23.4,-2.11*,29.5,0.14,611,263
Cc1cc(C(=O)N2CCN(C(c3ccccc3)c3ccccc3)CC2)no1,1.0,0.53,27.2,-3.02*,-0.9,0.145,301*,198
